System: MS2 coat protein
Assay: apparent Kd, MS2 coat protein; higher = weaker binding; RNA-MaP array; FMN 200 µM where present
Outline: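 In 100 mM Tris-HCl pH 7.5, 80 mM KCl, 4 mM MgCl2, BSA, DTT, yeast tRNA and Tween-20, SNAP-549-labelled MS2 coat protein was titrated from 0.7 or 1.5 nM, doubling to 3 µM, over designs transcribed by stalled E. coli RNA polymerase on Illumina sequencing-chip clusters. This was done first without ligand, then with ligand held constant. After green signal was normalised to red-channel RNA signal and control-cluster median Fmax, the apparent Kd was taken as the median of filtered per-cluster binding-curve fits.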

[1] = designed as: OFF switch for flavin mononucleotide, no ligand
[2] = ligand present: flavin mononucleotide, designed as: OFF switch for flavin mononucleotide
[3] = designed as: ON switch for flavin mononucleotide, no ligand
[4] = ligand present: flavin mononucleotide, designed as: ON switch for flavin mononucleotide

Sequence | apparent Kd [1] [nM] | apparent Kd [2] [nM] | apparent Kd [3] [nM] | apparent Kd [4] [nM]
GUUAUGUCAGGAUAUGCUUAUGGUGGGUGCUCAGACAUGAUGCAGAAGGGACAUGAGGAUCACCCAUGUACUGU | 593 | 435 |  | 
AAAACGUCAGGAUAUACAGAAGAGAUCACAAAAAAAAAAAAACAUGAGGAUCACCCAUGUAGAAGGGACAAAAA | 138 | 188 |  | 
AGCGGCGCAGACCACCGCAAAACCAGAAGGACAUGAGGAUCACCCAUGUAACAAAACAGGGCGAUGUAGGAUAUGGCAAACCCA | 16.3 | 18.8 |  | 
UACCGCGACAACACGGUAUCACAUGAGGAUCACCCAUGUUCACAGGAUAUGCGAUAGCCAACGAAGCAGAAGGGUGAUUACUUA |  |  | 37.3 | 263
UCGAACGGAAACAAAGUAAAUAGACAUGAGGAUCACCCAUGUAAGGAUAUGCCUACUAAAAGUAGGCAGAAGGUACGCGUUCGA | 16.5 | 20.7 |  | 
UGGUACAUGGGAGGAUAUCAUGUAGUAACAUGAGGAUCACCCAUGUCGAUGGAGACAUCGGAGAUUGAGAAGGCCCAUGUACCU |  |  | 921 | 32.5
GGUGCGUUUGUGAGGAUAUGCUGGUCCUUGGAUCAGCAGAAGGCACAUGAGGAUCACCCAUGUGGUGUCCCUCC | 168 | 291 |  | 
UUCCUACAUGAGGAUCACCCAUGUCAGGAUAUGUAGACGCAAAUUUACGAUUUGCGGAAUAGAAGGGACGUGAC | 24.1 | 25.9 |  | 
UGAUAGGACAGAGGAUAUACCGAUAGGAGAUACUAUCGACUAGUCCUCACAUGAGGAUCACCCAUGUAGAAGGCUGUCCUAUCU | 22.8 | 269 |  | 
AUGAGAAAAGCAGGAUAUCUAUUGUCUCAGAAACAUGAGGAUCACCCAUGUAGAGAAGGGCUAAGACCGACUCUUCGGAGUUGA | 9.66 | 9.77 |  | 
GAUACGUCAGGAUAUCUGAUGUCUAACUUCGGUUAGACAUCAGAGAAGGGACAUGAGGAUCACCCAUGUAUCAA | 42.6 | 56.7 |  | 
GUAGCAUACCGAGGAUAUUCAGGGCGUGGGUAAACAUGAGGAUCACCCAUGUGGCGAAAGCCUAGGGAGAAGGCGGAAUGCUAC |  |  | 151 | 130
CCCUCACAUGAGGAUCACCCAUGUCAGGAUAUUCGGCGGUCAAUUGACCGCCUUAAAGGAAGAAGGGACGUAAA | 12.7 | 18.9 |  | 
GUGUACGGAGGAUAUAUAUGGGCAGCAUACGCUGCAGCUUCACAUGAGGAUCACCCAUGUAGAAGGCUGUGCAC | 22.4 | 129 |  | 
UGAACUUCAGAGAAGGUCGGAUGGCAACGGUCCGAAGGAUAUCUGGAAACAUGAGGAUCACCCAUGUAACCGGGUGGAUGUCCU | 35 | 113 |  | 
GGGCCGCUACGCCGGCUCCACGCACAGGAUAUGCAGUUACAUGAGGAUCACCCAUGUGGCCAUGUGCAGAAGGGUGGUUCGCGA |  |  | 85.3 | 28.6
UGUACAUUAUUAAGUAAUUAGGCGAAGGAUAUAUAACAUGAGGAUCACCCAUGUACUAAGUUGAAGUAGAAGGUUGAGCAUUUC |  |  | 19 | 15.7
CCUAUGUGAGGAUAUGUCUGGUCUUCUUUUGUUUUUUACAGACAGAAGGCACAUGAGGAUCACCCAUGUCAGAC | 16.8 | 24.4 |  | 
AGCUAGUACCGAGGAUAUACAUACAUGAGGAUCACCCAUGUAUACAUGAACAAUUGAGACUACAUGUAGAAGGCGGUACUAGCA |  |  | 49.9 | 18.6
AGUCGGCGAGGAUAUACAUGAGGAUCACCCAUGUGUGAUCCUAGACCUGUAGGUCCAUGUAGAAGGCGCUGACA | 19.6 | 23.6 |  | 
AUUUAUGGCCAGAAGGACAUGAGGAUCACCCAUGUAGGAUAUGGACGAUUUUGCUCGGUGGUUCGUUUAGGAAGCACCGGUGGU |  |  | 9.59 | 7.02
UGUGGGAGUCAGAAGGAGUAUUCUACAUGAGGAUCACCCAUGUCUGGUGCUAGGAUAUGGGUCUGGGCGGACUAAGGUCUCGUA |  |  | 444 | 243
UUUAAGGAAGGAUAUACAAUAUAAAUAAUAUCCUCAUUAUUACAUGAGGAUCACCCAUGUAGAAGGUCCAAUUU | 118 | 368 |  | 
AGACUGCGUAGAAUUAGCAGCUGACAGGAUAUGACAUGAGGAUCACCCAUGUGAACUACAAAGGAUCAGAAGGGUCACGACACA | 18.6 | 30.3 |  | 
GGGUACAUCGGAGGAUAUCAUGUAAAUACAUGAGGAUCACCCAUGUCGAUGGAGACUUCGGAGAUUGAGAAGGCCGAUGUACCG |  |  | 434 | 27.8
GUGUACAGAGGAUAUACUGGAGCUAGGAAACUAGCAACCUCACAUGAGGAUCACCCAUGUAGAAGGCUGUACAC | 402 | 25.8 |  | 
UCAUACAUGAGGAUCACCCAUGACAUGAGGAUCACCCAUGUGCAGGAUAUACGUGAUAUAAUAUAGUAGAAGGGCAGACCAAAA | 42.8 | 55.1 |  | 
AGUCGGAGCAGAGGAUAUAUACAUGAGGAUCACCCAUGUAAAGAUCAAAGCUGGAAACAGCAAGUAUAGAAGGCUGCUCCGACA | 90.5 | 271 |  | 

Sequence | apparent Kd [1] [nM] | apparent Kd [2] [nM] | apparent Kd [3] [nM] | apparent Kd [4] [nM]
GUCGAUGUAGGAUAUUUCCACCCGCACAUGAGGAUCACCCAUGUGACCUUUUUCCGCUGGAAAGAAGGACGCGACA | 19.8 | 28.4 |  | 
AUGCAGCUACCACAGGAUAUACGUGGAUCGACAUGAGGAUCACCCAUGUAUAUCCUAAUAAUUGCGUAGAAGGGUGGUCAGCUGC |  |  | 1540 | 103
CAGCGAAAGCUGAAUGUCGGAGCAGAGGAUAUUACAUGAGGAUCACCCAUGUAUGAACCAAAAUGUAAGAAGGCUGCUCCGACA | 844 | 20.4 |  | 
GCUUCACAUGAGGAUCACCCAUGUCUUCGGAGUCGAGGAUAUGGUAACUGUAAACAGUUGCCAGAAGGCGAGGAGC |  |  | 59.6 | 35.5
AGACGCAUGCAGAAGGACGACAUGAGGAUCACCCAUGUGGUCGGUAGGGUCGUAGGAUAUGCAAGGCGUUGCGAGCCAACUGUG | 118 | 26.9 |  | 
AUGCUUCACACAGGAUAUACAUGAGGAUCACCCAUGUGUCCUCCGUAAUUGACACCAAUUACGCUGUAGAAGGGUGUGAAGCAU | 258 | 188 |  | 
AUAUAAAUAUAGGAUAUCGAAUUUAUUAAUUAUCGAGAAGGAUAAACAUGAGGAUCACCCAUGUGGUAUCAUGG | 366 | 336 |  | 
UCUGUUCAAGGAUAUGCGUAAUGUGUUACGGCACGAGGUCUACAUGAGGAUCACCCAUGUAGAAGGUGAUCAGA | 21.5 | 22.2 |  | 
CACACAUGUGGAGGAUAUGUAGUUAACAUAAGCGCAGAAGGCCACAUGAGGAUCACCCAUGUCCGGCAUUAGCCGAUGUUGAUC | 108 | 397 |  | 
UAGUGCGUUAGAGGAUAUUCUAAAAUAAAAUAAAAGACAUGAGGAUCACCCAUGUAUGUACAUGGGAAGAAGGCUGAUGUGCUA |  |  | 438 | 51.4
GUUGCUAUCGGAGGAUAUUCAUACCGGAAACGGACAUGAGGAUCACCCAUGUGGCGAAAGCCAUGGGAGAAGGCCGAUAGCAAC |  |  | 1350 | 138
AGUAGAUCAGGAUAUACGUGAAAGGUCAAAGUGUCCAAUCUACAUGAGGAUCACCCAUGUAGAAGGGAUCUACA | 15.2 | 14.6 |  | 
GGCUGUCGGUCGGGUCAUCCACAUGAGGAUCACCCAUGUAGGAGAAGGGUCCGCCAGGCUUGUGGAUAGGAUAUCCUAGAAUGA | 5.45 | 5.52 |  | 
UAUUAUAUGGAGAAGGACAUGAGGAUCACCCAUGUCGCCGGGCCCGGGAAACCGGGCCCGGCCAUGUAGGAUAUCCGUAUGGUA | 6 | 7.96 |  | 
UUGGACGUCGUAGGUUAUGUAGGAUAUUCCUACAUGAGGAUCACCCAUGUUGACAUGGAAGAAGGACAGAAGGACGAUGUCCAU |  |  | 205 | 3.92
UGUCGGAGCAGAGGAUAUUACAUGAGGAUCACCCAUGUAUGAACCAAUAGCUGGAAACAGCAAUUUAAGAAGGCUGCUCCGACA | 5.28 | 4.96 |  | 
ACCAUUUACUAGUUUUCUAUACAUGAGGAUCACCCAUGUUUUUAGGAUAUCAGCGUGAAACACGCUGAGAAGGAAGAACAUUCG | 22.6 | 31.2 |  | 
UUUAUUAAUUAGAAGGCAUGAUGAAUUACAAUAGACAUGAGGAUCACCCAUGUGUAUUCAUGUCAUGAGGAUAUAGUCAUAUAU |  |  | 10.3 | 7.27
UUAAUGUGAGGAUAUCAGGUGUGAUAGAGUAAUGGUAAAUCUGAGAAGGCACAUGAGGAUCACCCAUGUUCUUC | 23 | 33.8 |  | 
ACGAAGAUACAGAAGGGUAAAGUAGUUAAUUAUAAGUAGGAAAUGCUCUACAGGAUAUGUUAGACAUGAGGAUCACCCAUGUAC |  |  | 30.7 | 13.1
GCGGGUCCGGAGAAGGGUACCGUGGGUAUGAUACAUGAGGAUCACCCAUGUACAGGAUAUCCGGCAAAGAUGUGGCUAAGAGGG | 257 | 34.5 |  | 
GGUUGUGUGUAAGGAUAUGCAUCACUGAGAAAUUUAGUGAGGAAGAUCACAUGAGGAUCACCCAUGUAGAAGGUACACACGUGG | 10.7 | 50.1 |  | 
AGAGCGAUAGGAUAUACAUGAGGAUCACCCAUGUUAAAAGUGGAAUCCUUGGACGCAUGUAGAAGGAUUGCGCC | 49.7 | 94.2 |  | 
GUUUUGAUAGGAUAUACAUGAGGAUCACCCAUGUCCCACCCGUUACCUAUGACCAUAUGUAGAAGGAUCGUUUG | 98.1 | 83.9 |  | 
ACAAGAUCAGGAUAUACAUGAGGAUCACCCAUGUAUAUAAAAAAAGGGCCUUCUACAUGUAGAAGGGAUCUUGU | 13.8 | 13.7 |  | 
GCCGAACAUGAGGAUCACCCAUGUCUGGGUAAUCAAGGAUAUGGGAAGGCUUUGCCAUGACCAGAAGGUGGUUAUC |  |  | 209 | 23.1
GCAUCCAAUGUGAGGAUAUACCUCUGGAUACAUAGGUAGAAGGCACAUGAGGAUCACCCAUGUUCCUAGGAUGC | 44.6 | 222 |  | 

Source: the EternaBench riboswitch data
